pIC50: −log10 of the molar value. Converted amounts (≈) assume the structure as drawn.

The subject of experiment [1] is Escherichia coli. Nature of the experiment: Antibacterial activity against Escherichia coli AG001. It is filed as functional.
The test system of experiment [2] is Staphylococcus aureus. Nature of the experiment: Antibacterial activity against methicillin-resistant Staphylococcus aureus AG038. It is filed as functional.
In experiment [3] the test system is Enterobacter cloacae. Nature of the experiment: Antibacterial activity against Enterobacter cloacae AG290. It is filed as functional.
The nature of experiment [4]: Inhibition of human mitochondrial ribosome Mit 13 hybridized with Mycobacterium smegmatis ribosome assessed as inhibition of translation activity using Firefly luciferase mRNA reporter based luminescence analysis. Summed up:
(§1)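 Cell-free ribosomal translation assay. IC50 reported in μM ± STD, determined in duplicate or more, with fewer replicates for a few compounds where material was limited.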

For experiment [5], the target named is Bacterial 70S ribosome. Description: Inhibition of Mycobacterium smegmatis wild type ribosomes assessed as inhibition of translation activity using Firefly luciferase mRNA reporter based luminescence analysis. Type of experiment: subcellular, Mycolicibacterium smegmatis. Summed up:
(§2)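 Cell-free ribosomal translation inhibition with IC50 reported in μM. Values were determined in duplicate or more, except for a few compounds in the mitochondrial hybrid assays, where limited material allowed fewer runs.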

The subject of experiment [6] is Acinetobacter baumannii. Nature of the experiment: Antibacterial activity against Acinetobacter baumannii AG225. It is filed as functional.
Experiment [7] in a line: Selectivity ratio of IC50 for inhibition of human mitochondrial ribosome Mit 13 hybridized with Mycobacterium smegmatis ribosome to IC50 for inhibition of Mycobacterium smegmatis wild type ribosomes.
Experiment [8] relates to Pseudomonas aeruginosa. Description: Antibacterial activity against Pseudomonas aeruginosa AG031. Type of experiment: functional.
Experiment [9] is described as follows: Selectivity ratio of IC50 for inhibition of human cytoplasmic ribosome Cyt 14 hybridized with Mycobacterium smegmatis ribosomes to IC50 for inhibition of Mycobacterium smegmatis wild type ribosomes.
Experiment [10] deals with Klebsiella pneumoniae. Description: Antibacterial activity against Klebsiella pneumoniae AG215. It is filed as functional.
The nature of experiment [11]: Inhibition of human cytoplasmic ribosome Cyt 14 hybridized with Mycobacterium smegmatis ribosome assessed as inhibition of translation activity using Firefly luciferase mRNA reporter based luminescence analysis. Summed up:
as §1

The nature of experiment [12]: Selectivity ratio of IC50 for inhibition of human mitochondrial ribosome Mit 13 A1555G mutant hybridized with Mycobacterium smegmatis ribosomes to IC50 for inhibition of Mycobacterium smegmatis wild type ribosomes.
The nature of experiment [13]: Inhibition of human mitochondrial ribosome Mit 13 A1555G mutant hybridized with Mycobacterium smegmatis ribosome assessed as inhibition of translation activity using Firefly luciferase mRNA reporter based luminescence analysis. A digest of the protocol: as §2

The MIC is the least concentration at which growth counts as inhibited. Read a low MIC as inhibition by little substance. A word on the pIC50: it is −log10 of the IC50, conventionally taken in molar units. Take `NC[C@@H]1O[C@H](O[C@H]2[C@@H](O)[C@H](O[C@@H]3[C@@H](O)[C@H](N)C[C@H](N)[C@H]3O[C@H]3O[C@H]4[C@@H](OC[C@@H]4O)[C@H](O)[C@H]3N)O[C@@H]2CO)[C@H](N)[C@@H](O)[C@@H]1O`: the MIC in [1] was 32 µg/mL (≈ 51 µM); in experiment [2], 16 µg/mL (≈ 25.5 µM); in experiment [3] it was 32 µg/mL (≈ 51 µM); in experiment [6] it was 32 µg/mL (≈ 51 µM); in [8], more than 128 µg/mL; in [10] it was 16 µg/mL (≈ 25.5 µM). In addition, the pIC50 in [4] was 3.82; in [5], 6.89; in experiment [11], 4.40. Also, the Ratio IC50 in [7] stood at 943; in experiment [9], 250.
As for `NC[C@@H]1O[C@H](O[C@H]2[C@@H](O)[C@H](O[C@@H]3[C@@H](O)[C@H](N)C[C@H](N)[C@H]3O[C@H]3O[C@H]4[C@@H](OCCC[C@H]4O)[C@H](O)[C@H]3N)O[C@@H]2CO)[C@H](N)[C@@H](O)[C@@H]1O`, the MIC was 64 µg/mL (≈ 97.6 µM) in experiment [1]; 32 µg/mL (≈ 48.8 µM) in [2]; 32 µg/mL (≈ 48.8 µM) in experiment [3]; 32 µg/mL (≈ 48.8 µM) in experiment [6]; more than 128 µg/mL in [8]; 32 µg/mL (≈ 48.8 µM) in experiment [10]. In addition, the Ratio IC50 was determined as 363 in experiment [12] and 342 in [7]. Moreover, the pIC50 is 3.29 in experiment [4], 5.82 in [5] and 3.26 in experiment [13].
In the case of `NC[C@@H]1O[C@H](O[C@H]2[C@@H](O)[C@H](O[C@@H]3[C@@H](O)[C@H](N)C[C@H](N)[C@H]3O[C@H]3O[C@H](CO)[C@@H](O)[C@H](O)[C@H]3N)O[C@@H]2CO)[C@H](N)[C@@H](O)[C@@H]1O` [PAROMOMYCIN], the MIC in experiment [1] is 2 µg/mL (≈ 3.25 µM); in [2], 2 µg/mL (≈ 3.25 µM); in experiment [3] it was 2 µg/mL (≈ 3.25 µM); in experiment [6], 2 µg/mL (≈ 3.25 µM); in experiment [8], more than 128 µg/mL; in experiment [10] it was 1 µg/mL (≈ 1.62 µM). Further, the Ratio IC50 in experiment [12] was found to be 364; in experiment [7], 3970; in experiment [9], 1120. Besides, the pIC50 in [4] is 3.88; in [5], 7.48; in experiment [13], 4.92; in [11] it was 4.43.
Turning to `NC[C@@H]1O[C@H](O[C@H]2[C@@H](O)[C@H](O[C@@H]3[C@@H](O)[C@H](N)C[C@H](N)[C@H]3O[C@H]3O[C@H]4[C@@H](OCC[C@H]4O)[C@H](O)[C@H]3N)O[C@@H]2CO)[C@H](N)[C@@H](O)[C@@H]1O`, the MIC in [1] is 128 µg/mL (≈ 199 µM); in experiment [2], 32 µg/mL (≈ 49.9 µM); in experiment [3], 64 µg/mL (≈ 99.7 µM); in experiment [6], 64 µg/mL (≈ 99.7 µM); in [8] it was more than 128 µg/mL; in experiment [10], 64 µg/mL (≈ 99.7 µM). The values for the Ratio IC50 in experiment [12], in experiment [7] and in experiment [9] were 182, 168 and 169, respectively. Besides, the pIC50 in experiment [4] is 3.26; in experiment [5], 5.48; in experiment [13], 3.22; in experiment [11], 3.25.
`NC[C@@H]1O[C@H](O[C@H]2[C@@H](O)[C@H](O[C@@H]3[C@@H](O)[C@H](N)C[C@H](N)[C@H]3O[C@H]3O[C@H]4[C@@H](OCCC[C@@H]4O)[C@H](O)[C@H]3N)O[C@@H]2CO)[C@H](N)[C@@H](O)[C@@H]1O`: the minimum inhibitory concentration (MIC) in experiment [1] came out at 4 µg/mL (≈ 6.1 µM); in [2], 2 µg/mL (≈ 3.05 µM); in experiment [3], 2 µg/mL (≈ 3.05 µM); in experiment [6] it was 4 µg/mL (≈ 6.1 µM); in experiment [8] it was 64 µg/mL (≈ 97.6 µM); in experiment [10] it was 2 µg/mL (≈ 3.05 µM). For the same compound, the Ratio IC50 in experiment [12] came to 592; in experiment [7], 3420; in experiment [9], 789. In addition, the pIC50 in experiment [4] is 3.61; in experiment [5], 7.15; in [13] it was 4.38; in [11], 4.25.
Regarding `C[C@@H]1C[C@H](O)[C@H]2O[C@H](O[C@H]3[C@H](O[C@@H]4O[C@H](CO)[C@@H](O[C@H]5O[C@@H](CN)[C@@H](O)[C@H](O)[C@H]5N)[C@H]4O)[C@@H](O)[C@H](N)C[C@@H]3N)[C@H](N)[C@@H](O)[C@@H]2O1`, the MIC in experiment [1] worked out at 4 µg/mL (≈ 6.1 µM); in [2], 4 µg/mL (≈ 6.1 µM); in [3], 2 µg/mL (≈ 3.05 µM); in experiment [6], 4 µg/mL (≈ 6.1 µM); in [8], 32 µg/mL (≈ 48.8 µM); in [10] it was 2 µg/mL (≈ 3.05 µM). Moreover, the Ratio IC50 amounted to 317 in experiment [12], 3970 in experiment [7] and 540 in experiment [9]. Further, the pIC50 in [4] was 3.60; in experiment [5], 7.20; in experiment [13] it was 4.70; in [11] it was 4.47.
With `NC[C@@H]1O[C@H](O[C@H]2[C@@H](O)[C@H](O[C@@H]3[C@@H](O)[C@H](N)C[C@H](N)[C@H]3O[C@H]3O[C@H]4[C@@H](OC[C@H]4O)[C@H](O)[C@H]3N)O[C@@H]2CO)[C@H](N)[C@@H](O)[C@@H]1O`, the MIC in experiment [1] is 16 µg/mL (≈ 25.5 µM); in experiment [2], 8 µg/mL (≈ 12.7 µM); in [3], 8 µg/mL (≈ 12.7 µM); in [6], 8 µg/mL (≈ 12.7 µM); in [8], more than 64 µg/mL; in experiment [10], 4 µg/mL (≈ 6.37 µM). Also, the Ratio IC50 is 585 in experiment [12], 655 in experiment [7] and 1380 in [9]. Also, the pIC50 is 3.88 in experiment [4], 6.70 in experiment [5], 3.93 in experiment [13] and 3.56 in experiment [11].
With `NC[C@@H]1O[C@H](O[C@H]2[C@@H](O)[C@H](O[C@@H]3[C@@H](O)[C@H](N)C[C@H](N)[C@H]3O[C@H]3O[C@H]4[C@@H](OCC[C@@H]4O)[C@H](O)[C@H]3N)O[C@@H]2CO)[C@H](N)[C@@H](O)[C@@H]1O`, the MIC in experiment [1] is 8 µg/mL (≈ 12.5 µM); in [2], 2 µg/mL (≈ 3.12 µM); in experiment [3], 4 µg/mL (≈ 6.23 µM); in experiment [6], 8 µg/mL (≈ 12.5 µM); in experiment [8], more than 128 µg/mL; in [10] it was 4 µg/mL (≈ 6.23 µM). Further, the Ratio IC50 in experiment [12] was found to be 1100; in experiment [7] it was 1920; in [9], 1000. For the same compound, the pIC50 in [4] was 3.64; in experiment [5], 6.92; in experiment [13], 3.88; in [11], 3.92.
With `C[C@@H]1C[C@@H](O)[C@H]2O[C@H](O[C@H]3[C@H](O[C@@H]4O[C@H](CO)[C@@H](O[C@H]5O[C@@H](CN)[C@@H](O)[C@H](O)[C@H]5N)[C@H]4O)[C@@H](O)[C@H](N)C[C@@H]3N)[C@H](N)[C@@H](O)[C@@H]2O1`, the MIC in experiment [1] is 32 µg/mL (≈ 48.8 µM); in experiment [2] it was 32 µg/mL (≈ 48.8 µM); in experiment [3], 32 µg/mL (≈ 48.8 µM); in [6], 32 µg/mL (≈ 48.8 µM); in [8], more than 128 µg/mL; in [10], 16 µg/mL (≈ 24.4 µM). Besides, the results for the Ratio IC50 in experiment [12], in experiment [7] and in experiment [9] were 367, 418 and 299, respectively. Besides, the pIC50 in experiment [4] is 3.43; in experiment [5], 6.05; in [13], 3.49; in [11] it was 3.58.

The record behind these values is ChEMBL document CHEMBL5136970, “Influence of ring size in conformationally restricted ring I analogs of paromomycin on antiribosomal and antibacterial activity” (RSC Med Chem, 2021).
